Test results: ChEMBL document CHEMBL1149468, “Pyridobenzodiazepines: a novel class of orally active, vasopressin V2 receptor selective agonists” (Bioorg Med Chem Lett, 2006)
Calls of active or inactive are those of the source. The calls are words filed in the database; no cut-off is given here. Bridge positions count the residues as written; N and C are the ends. Square brackets hold non-standard residues; d marks the D form. Peptide text beside a SMILES is read from it. Orn = NCCC[C@H](N)C(=O)O; Mpa = O=C(O)CCS

Columns and labels:
Rattus norvegicus [1] = test: Antidiuretic effect measured as increase in osmolality over control in water-loaded Sprague-Dawley rat at 10 mg/kg, po; assay type: functional, Urine
In short: (§1)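 Conscious water-loaded rats dosed orally; 30 min later stomachs gavaged with deionized water, 30 mL/kg. Urine collected over 4 h for volume; osmolality by cryoscopic osmometer; Na+, K+, Cl- by ion-selective electrodes. Expressed as percent change versus control at the stated dose (screening dose 10 mg/kg po).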

Vasopressin V1a receptor [2] = target: T1, Vasopressin V1a receptor (Homo sapiens, UniProt P37288); test: Displacement of [3H]AVP from human V1a receptor expressed in CHO cells at 1 uM; assay type: cell-based
Target sequence in this assay (P37288 whole entry, looked up): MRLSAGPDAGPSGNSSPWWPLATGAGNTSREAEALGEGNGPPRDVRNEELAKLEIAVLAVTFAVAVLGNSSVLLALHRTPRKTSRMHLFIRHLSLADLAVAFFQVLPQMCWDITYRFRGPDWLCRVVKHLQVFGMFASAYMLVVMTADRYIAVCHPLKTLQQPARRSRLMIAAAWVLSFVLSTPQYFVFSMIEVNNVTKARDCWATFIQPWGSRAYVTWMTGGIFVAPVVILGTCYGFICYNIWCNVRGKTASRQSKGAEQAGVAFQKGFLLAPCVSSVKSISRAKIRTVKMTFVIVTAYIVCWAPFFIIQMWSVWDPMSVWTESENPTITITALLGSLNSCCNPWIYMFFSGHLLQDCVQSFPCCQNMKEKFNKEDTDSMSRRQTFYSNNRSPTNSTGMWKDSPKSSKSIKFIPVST

Vasopressin V2 receptor [3] = target: T2, Vasopressin V2 receptor (Homo sapiens, UniProt P30518); test: Displacement of [3H]AVP from human V2 receptor transfected in LV2 cells; assay type: cell-based
In short: (§2)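 Inhibition of [3H]AVP binding to membranes from CHO cells expressing human V1a receptors or from LV2 cells transfected with human V2 receptors; IC50 values are means of two to five (or three) experiments.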

Rattus norvegicus [4] = test: Antidiuretic effect measured as decrease in urine volume over control in water-loaded Sprague-Dawley rat at 10 mg/kg, po; assay type: functional; parameters: Activity: scale not given: the % may be the effect or the level left; details: for Activity: dose 10 mg/kg; for ED50: Rattus norvegicus, Sprague-Dawley, Urine; in short: as §1
Vasopressin V2 receptor [5] = target: T2, Vasopressin V2 receptor; test: Displacement of [3H]AVP from human V2 receptor transfected in LV2 cells at 300 nM; assay type: cell-based
In short: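 Inhibition of [3H]AVP binding to membranes of LV2 cells transfected with human V2 receptors, reported as percent inhibition at 300 nM.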

Vasopressin V1a receptor [6] = target: T1, Vasopressin V1a receptor; test: Displacement of [3H]AVP from human V1a receptor expressed in CHO cells; assay type: cell-based; in short: as §2
Target sequence in this assay (P37288 whole entry): as the sequence (P37288 whole entry, looked up) above

Vasopressin V1a receptor [7] = target: T1, Vasopressin V1a receptor; test: Displacement of [3H]AVP from human V1a receptor expressed in CHO cells at 0.1 uM; assay type: cell-based
Target sequence in this assay (P37288 whole entry, looked up): as above

Vasopressin V1a receptor [8] = target: T1, Vasopressin V1a receptor; test: Displacement of [3H]AVP from human V1a receptor expressed in CHO cell membrane at 10 uM; assay type: cell membranes
Target sequence in this assay (P37288 whole entry, looked up): as above

Oxytocin receptor = target: T3, Oxytocin receptor (Rattus norvegicus, UniProt P70536); test: Antagonism of OT-induced response at OT receptor in rat uterine strips; assay type: functional
T3 sequence (P70536 whole entry): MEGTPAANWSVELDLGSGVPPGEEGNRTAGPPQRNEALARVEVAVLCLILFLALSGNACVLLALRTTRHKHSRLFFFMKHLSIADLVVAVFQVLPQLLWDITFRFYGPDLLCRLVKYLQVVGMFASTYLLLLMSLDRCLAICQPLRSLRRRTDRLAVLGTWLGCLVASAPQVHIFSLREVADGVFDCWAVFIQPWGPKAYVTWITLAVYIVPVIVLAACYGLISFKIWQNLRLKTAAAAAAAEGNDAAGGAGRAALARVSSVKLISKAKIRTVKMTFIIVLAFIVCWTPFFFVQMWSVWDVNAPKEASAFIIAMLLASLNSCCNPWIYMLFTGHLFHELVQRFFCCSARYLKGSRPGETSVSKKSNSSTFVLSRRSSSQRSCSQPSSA

Vasopressin V2 receptor [9] = target: T2, Vasopressin V2 receptor; test: Binding to human V2 receptor expressed in LV2 cells by cAMP production; assay type: functional, cell-based
[10] = target: Vasopressin V1a receptor (Rattus norvegicus) (UniProt P30560); test: Agonist activity at V1a receptor indicated by production of contractions in rat tail arteries; assay type: functional, tissue-based
[11] = target: T4, Oxytocin receptor (Rattus norvegicus) (UniProt P70536); test: Agonist activity at OT receptor indicated by production of contractions in rat uterine strips; assay type: functional
T4 sequence (whole entry): T3 sequence (P70536 whole entry)

Vasopressin V1a receptor [12] = target: Vasopressin V1a receptor (Rattus norvegicus, UniProt P30560); test: Antagonism of AVP-induced response at V1a receptor in isolated rat tail arteries; assay type: functional, tissue-based
Sequence of Vasopressin V1a receptor (Rattus norvegicus, UniProt P30560) (P30560 whole entry): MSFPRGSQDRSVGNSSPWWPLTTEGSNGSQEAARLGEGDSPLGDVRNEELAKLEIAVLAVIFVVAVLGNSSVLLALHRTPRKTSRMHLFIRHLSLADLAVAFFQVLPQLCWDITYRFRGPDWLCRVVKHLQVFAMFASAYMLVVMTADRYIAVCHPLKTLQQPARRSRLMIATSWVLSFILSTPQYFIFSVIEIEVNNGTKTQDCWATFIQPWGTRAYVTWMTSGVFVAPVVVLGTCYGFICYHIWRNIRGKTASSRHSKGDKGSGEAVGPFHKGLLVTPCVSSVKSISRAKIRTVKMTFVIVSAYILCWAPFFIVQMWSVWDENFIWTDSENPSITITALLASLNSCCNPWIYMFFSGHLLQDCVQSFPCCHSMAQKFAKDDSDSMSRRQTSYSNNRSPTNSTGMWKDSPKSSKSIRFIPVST

T2 sequence (P30518 whole entry): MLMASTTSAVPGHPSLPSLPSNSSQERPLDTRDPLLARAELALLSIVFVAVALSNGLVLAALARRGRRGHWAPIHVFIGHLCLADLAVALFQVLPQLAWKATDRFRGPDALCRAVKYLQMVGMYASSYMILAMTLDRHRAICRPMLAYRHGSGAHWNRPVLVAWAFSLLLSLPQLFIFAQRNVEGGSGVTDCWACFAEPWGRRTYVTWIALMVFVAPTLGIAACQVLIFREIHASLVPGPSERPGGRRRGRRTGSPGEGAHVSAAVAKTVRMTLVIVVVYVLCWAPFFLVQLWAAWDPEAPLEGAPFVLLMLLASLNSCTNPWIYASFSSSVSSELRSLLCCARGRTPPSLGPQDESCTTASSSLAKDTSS
Sequence of Vasopressin V1a receptor (Rattus norvegicus) (P30560 whole entry, looked up): as the sequence (P30560 whole entry) above

Row | IC50 (Vasopressin V2 receptor [3]) | inhibition (Vasopressin V2 receptor [5]) | Structure (SMILES) | Activity (Rattus norvegicus [1]) | Activity (Rattus norvegicus [4]) | further results
1 | 0.296 µM | – | Cc1ccn(-c2ccc(C(=O)N3Cc4cccnc4Nc4ccccc43)c(Br)c2)n1 | 247% | 85% | inhibition (Vasopressin V1a receptor [2]): 30%
2 | 0.0915 µM | – | Cc1ccn(-c2ccc(C(=O)N3Cc4cccnc4Nc4ccccc43)c(Cl)c2)n1 | 172% | 80% | inhibition (Vasopressin V1a receptor [2]): 38%
3 | – | 13% | O=C(c1ccc(-n2ccc(C(F)(F)F)n2)cc1Cl)N1Cc2cccnc2Nc2ccccc21 | 162% | 72% | –
4 | – | 26% | CC(C)(C)c1ccn(-c2ccc(C(=O)N3Cc4cccnc4Nc4ccccc43)c(C(F)(F)F)c2)n1 | -7% | 6% | –
5 | 0.183 µM | – | Cn1ccc(-c2ccc(C(=O)N3Cc4cccnc4Nc4ccccc43)c(Cl)c2)n1 | 134% | 76% | IC50 (Vasopressin V1a receptor [6]): 1.78 µM
6 | 0.39 µM | – | Cc1ccnn1-c1ccc(C(=O)N2Cc3cccnc3Nc3ccccc32)c(Cl)c1 | 189% | 61% | –
7 | – | – | CN1c2ccccc2N(C(=O)c2ccc(-c3ccn(C)n3)cc2Cl)Cc2cccnc21 | -11% | 10% | –
8 | – | 5% | Cc1ccn(-c2cc(F)ccc2C(=O)N2Cc3cccnc3Nc3ccccc32)n1 | 177% | 63% | –
9 | 0.413 µM | – | Cc1ccnn1-c1ccc(C(=O)N2Cc3cccnc3Nc3ccccc32)c(C(F)(F)F)c1 | 4% | 25% | inhibition (Vasopressin V1a receptor [7]): 11%
10 | – | 26% | O=C(c1ccc(-n2ccc(-c3ccncc3)n2)cc1Br)N1Cc2cccnc2Nc2ccccc21 | 11% | 24% | –
11 | – | 10% | Cc1ccn(-c2ccc(C(=O)N3Cc4cccnc4N(C)c4ccccc43)c(C(F)(F)F)c2)n1 | 198% | 72% | inhibition (Vasopressin V1a receptor [8]): 32%
12 | – | – | CCOc1ccc(C[C@H]2NC(=O)CCSSC[C@@H](C(=O)N3CCC[C@H]3C(=O)N[C@@H](CCCN)C(=O)NCC(N)=O)NC(=O)[C@H](CC(N)=O)NC(=O)[C@H]([C@@H](C)O)NC(=O)[C@H]([C@@H](C)CC)NC2=O)cc1 [ATOSIBAN] ([Mpa][dY](Et)ITNCP[Orn]G-NH2; disulfide 1-6) | – | – | IC50 (Oxytocin receptor): 0.012 µM
13 | 0.475 µM | – | Cc1ccn(-c2ccc(C(=O)N3Cc4cccnc4N(C)c4ccccc43)c(Cl)c2)n1 | 275% | 71% | inhibition (Vasopressin V1a receptor [2]): 20%
14 | – | – | Cc1n[nH]c(-c2ccc(C(=O)N3Cc4cccnc4Nc4ccccc43)c(Cl)c2)n1 | 516% | 86% | –
15 | 0.08 µM | – | Cc1ccn(-c2ccc(C(=O)N3Cc4cccn4Cc4ccccc43)c(Cl)c2)n1 | 286% | 74% | EC50 (Vasopressin V2 receptor [9]): 0.00074 µM; IC50 (Vasopressin V1a receptor [6]): 0.778 µM; ED50 (Rattus norvegicus [4]): 0.14 mg/kg
16 | – | -7% | O=C(c1ccc(-n2ccc(C(F)(F)F)n2)cc1C(F)(F)F)N1Cc2cccnc2Nc2ccccc21 | 183% | 69% | –
17 | 0.933 µM | – | Cc1ccn(-c2ccc(C(=O)N3Cc4cccnc4Nc4ccccc43)c(F)c2)n1 | 272% | 59% | –
18 | 0.493 µM | – | Cc1ccn(-c2ccc(C(=O)N3Cc4cccnc4Nc4ccccc43)c(C(F)(F)F)c2)n1 | 239% | 87% | Activity [10]: inactive; Activity [11]: inactive; IC50 (Vasopressin V1a receptor [12]): > 30 µM; IC50 (Oxytocin receptor): 1.26 µM; EC50 (Vasopressin V2 receptor [9]): 0.00167 µM; IC50 (Vasopressin V1a receptor [6]): 5.95 µM; ED50 (Rattus norvegicus [4]): 0.1 mg/kg
